# Screening results (PubChem BioAssay)
# Sampled rows, rich in hits. Any-hit rate of the full collection: about 3.7%.
# KCNK9 inh – human KCNK9 channel inhibition; hit rate 1.2% among 310,000; HEK293 KCNK9, FluxOR thallium flux fluorescence; active compounds read low; Q9NPC2; AID 488922; B-score at 10 µM;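 active means ratio B-score over 3 SD below the library mean, with starting fluorescence within 5 SD of its mean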;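 further: negative B-score means less thallium flux so channel inhibition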
# hERG rescue – compounds protecting human hERG from proarrhythmic drug block | hit rate 0.51% among 310,000 | Q12809 | CHO-hERG, FluxOR thallium flux, dofetilide IC70 present | activation (rescue from dofetilide block), less the hit threshold, % at 10 µM | AID 1511;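 active means activation above the mean of controls blocked by dofetilide plus 5 SD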;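 further: thallium influx through hERG after potassium depolarization seen as dye fluorescence rise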
# Kir21 inh – Kir2.1 (mouse) channel inhibition | HEK293-Kir2.1, FluxOR thallium flux fluorescence; active compounds read low | B-score at 10 µM | hit rate 0.85% among 310,000;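 active means fluorescence ratio B-score at or below minus 3 SD of library scores, with starting-brightness B-score within 2 SD, cut at about -4.2 in these data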;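 further: channel flux triggered by added potassium and thallium sulfate stimulus; B-score of peak minus minimum fluorescence over baseline after thallium stimulus; more negative B-score means stronger Kir2.1 block with less thallium influx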
# KCNQ1 inh – blocks the human KCNQ1 potassium channel; P51787; CHO-K1 KCNQ1, FluxOR thallium flux fluorescence; active compounds read high; B-score at 10 µM; hit rate 1.3% among 310,000; AID 2642;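 active means compounds whose thallium flux B-score, printed positive for inhibition, exceeds three library SD while starting fluorescence stays within three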;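 further: channel opened by potassium depolarization with thallium stimulus after 20 min compound exposure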
# KCNQ1 act – potentiators or activators of human KCNQ1 potassium channel. B-score at 10 µM. hit rate 0.35% among 310,000. P51787. CHO-K1 KCNQ1, thallium flux FluxOR fluorescence; active compounds read high;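 active means fluorescence ratio B-score, a plate-corrected score, at least three library SD, with initial intensity B-score within 5 SD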
#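 Medium – assay buffer, equal DMSO in all wells · Material – CHO-K1 cell line with stable KCNQ1 potassium channel expression · Signal – kinetic FluxOR thallium fluorescence, 10-s 1-Hz baseline, 110-s post-stimulus read · Compound – single concentration per compound, DMSO matched to controls · Schedule – 37 °C overnight plating, 90-min dark dye load, 20-min compound pretreatment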
# KCNK3 inh – human KCNK3 channel inhibition, primary screen; B-score at 10 µM; hit rate 0.84% among 340,000; CHO-KCNK3 thallium flux, FluxOR fluorescence; active compounds read low; O14649;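 active means B-score under library mean minus 4 SD, starting fluorescence ratio at most library mean plus 5 SD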;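 further: more negative B-score means stronger inhibition of thallium flux through KCNK3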
# Target sequence (O14649 whole entry, looked up): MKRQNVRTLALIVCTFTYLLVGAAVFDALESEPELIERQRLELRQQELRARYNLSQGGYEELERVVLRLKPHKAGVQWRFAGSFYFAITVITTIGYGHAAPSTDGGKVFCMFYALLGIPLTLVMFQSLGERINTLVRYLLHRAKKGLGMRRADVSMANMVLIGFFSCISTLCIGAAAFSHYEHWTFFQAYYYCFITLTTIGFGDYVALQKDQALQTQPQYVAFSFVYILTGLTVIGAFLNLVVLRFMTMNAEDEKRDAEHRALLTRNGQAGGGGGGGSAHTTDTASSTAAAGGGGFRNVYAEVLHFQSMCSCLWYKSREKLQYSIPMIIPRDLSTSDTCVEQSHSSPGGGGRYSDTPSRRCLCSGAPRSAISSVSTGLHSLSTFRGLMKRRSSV
# The depositor's hits bear a star; i = inactive; x = no result given.
SMILES,KCNK9 inh,hERG rescue,Kir21 inh,KCNQ1 inh,KCNQ1 act,KCNK3 inh
NNC(=O)c1cc(C23CC4CC(CC(C4)C2)C3)nc2ccccc12,i,-9.6,0.45,6*,i,i
C/C(=N\Nc1nccnc1Cl)c1ccc([N+](=O)[O-])cc1,i,-3.0,0.44,i,i,i
COc1ccc(S(=O)(=O)N2CCc3ccccc3C2)cc1OC,i,-11.6,-4.24*,i,i,i
O=C(Nc1ccc(F)cc1)Nc1cccnc1,i,-9.2,-1.21,i,i,i
Cc1ccccc1Cn1c(O)c(N=NC(=S)Nc2ccccc2F)c2ccccc21,i,35.6*,-1.48,i,i,i
Cc1ccc(O)c(C2=NNC(c3ccc(Cl)cc3)C2)c1 (configuration not stated),i,-8.2,0.01,i,i,i
CC(C)(C)c1ccc(-c2nnc(SCCC#N)n2C2CCCC2)cc1,i,-17.7,0.5,6*,i,i
CCCCNC(=O)C1c2ccccc2Oc2ccccc21,i,-12.3,-0.87,i,i,i
Cc1c(Cl)cccc1NC(=O)c1ncn[nH]1,i,-16.6,1.32,i,i,i
Cc1ccc(COC(=O)c2cccc(S(=O)(=O)N3CCCCCC3)c2)cc1,x,x,x,x,x,i
COc1cc2cc(C(c3nnnn3C3CCCC3)N3CCc4ccccc43)c(=O)[nH]c2cc1OC (configuration not stated),i,-6.3,-1.13,i,i,i
Cc1sc2nc(SCC(=O)N(C)Cc3ccccc3)n(-c3ccccc3)c(=O)c2c1C,i,-9.7,0.3,i,i,-8.72*
COCc1nnc(NC(=O)c2c(-c3c(Cl)cccc3Cl)noc2C)s1,i,-1.4,1.06,i,i,i
COc1ccc(CCC(C)NCc2ccc(Cl)c(Cl)c2)cc1 (configuration not stated),i,-16.5,-4.47*,i,i,i
CCCCN(C(=O)C1CSC2(C)CCC(=O)N12)c1c(N)n(CC(C)C)c(=O)[nH]c1=O (configuration not stated),x,x,x,x,x,i
N#CC1=C(SCC(=O)NC23CC4CC(CC(C4)C2)C3)NC(=O)C(C#N)C12CCCCC2 (configuration not stated),i,-9.0,0.47,10*,i,i
Nc1c(-c2ccccc2)cnn1-c1cccc(Cl)c1,-6.98*,-12.1,0.28,i,i,i
C=CCNCCCOc1ccc(Cl)cc1C(C)(C)C,i,-19.9,-14.1*,i,i,i
N#CC(c1ccccc1)N(CCCCl)C(=O)c1ccccc1 (configuration not stated),i,-7.0,-4.6*,i,i,i
CC(NC(=O)CCN1C(=O)c2ccccc2C1=O)c1ccc2c(c1)CCCC2 (configuration not stated),i,-1.4,-4.21*,i,i,i
CCOc1cc(C(=O)NC)cc(OCC)c1OCC,i,9.7*,1.62,i,i,i
CCOc1ccc(CCNC(=O)COC(=O)c2cccc(S(=O)(=O)N3CCOCC3)c2)cc1OCC,i,-13.8,0.51,i,i,i
COc1ccc(C(C[N+](=O)[O-])c2c(-c3ccccc3)cc3ccccn23)cc1OC (configuration not stated),i,-16.3,-0.06,i,i,i
Cc1ccc(O)c(C(=O)CC(=O)c2cccc(F)c2)c1,i,-1.2,-0.92,i,27*,i
COc1ccccc1NC(=O)c1ccc(NC(=O)COC(=O)C2CC2C)cc1 (configuration not stated),i,-5.1,-0.52,i,i,i
SMILES,KCNK9 inh,hERG rescue,Kir21 inh,KCNQ1 inh,KCNQ1 act,KCNK3 inh
O=S(=O)(c1ccc(Cl)cc1)N1CCC(O)(CN2CCN(Cc3ccccc3)CC2)CC1,i,-9.8,-5.39*,i,i,i
Cc1noc(C)c1CN(C(=S)NC(C)C)c1ccccc1,i,-10.6,-6.46*,i,i,i
Cc1cc(Nc2ccccc2)n(-c2ccc(C(=O)O)cc2)n1,i,1.7,-0.01,i,i,i
COc1ccc(CCN(C(=O)Cn2nnc3ccccc32)C(C(=O)NCC2CCCO2)c2ccncc2)cc1OC (configuration not stated),i,39.3*,0.25,i,i,i
Cc1cccc(CNc2ccc(S(=O)(=O)N3CCCCC3)cc2)c1,x,x,x,x,x,-9.88*
Cc1cc(=S)[nH]c2c(C)cccc12,i,5.0*,0.07,i,i,i
CC(C)c1ccc(NC(=O)c2ccc(Br)o2)cc1,i,-4.7,2.01,i,i,i
Cc1ccc2nc(COc3ccc(Cl)cc3)cc(=O)n2c1,i,-2.3,1.32,i,i,i
Cc1ccc(-c2nnc(CSc3nnc(COc4ccccc4)n3-c3ccc(C)cc3)o2)cc1,i,-21.2,0.63,6*,i,i
Cc1ccc(C(C)C)c(OCCNCc2ccccc2)c1,i,-10.6,-8.84*,i,i,i
COc1ccc(S(=O)(=O)NCc2ccc(C(=O)N3CCN(Cc4ccccc4)CC3)cc2)cc1,i,-6.7,-3.96,i,i,i
O=C(O)CC(CC(=O)Nc1ccc(-n2ccc(C(F)(F)F)n2)cc1)c1ccccc1 (configuration not stated),i,-5.7,1.66,i,i,i
OC1(c2ccc(F)cc2)CCN(Cc2ccccc2)C1 (configuration not stated),i,1.8,-4.45*,i,i,i
CCN1CCC(O)(C(C(=O)O)c2ccccc2)CC1 (configuration not stated),x,x,x,x,x,i
Cc1nc(CNC(=O)CC2C(=O)NCCN2Cc2ccc(F)cc2)cs1 (configuration not stated),i,-9.2,-0.02,i,i,i
OC(CNCC(c1ccc(Cl)cc1Cl)c1c[nH]c2ccccc12)c1ccccc1 (configuration not stated),i,39.9*,-0.4,i,i,i
Cc1ccc(C(C)C)c(OCCCCN2CCNCC2)c1,i,-8.3,-6.13*,i,i,i
CS(=O)(=O)c1ccc(C(=O)OCc2nnc(-c3ccccc3)o2)cc1[N+](=O)[O-],i,-16.8,0,i,21*,i
O=S(=O)(c1ccccc1Cl)N1CCC(Cc2ccccc2)CC1,i,-17.9,-0.25,6*,i,i
CC1Cc2ccccc2N1C(=O)CN1C(=O)NC2(CCCCC2)C1=O (configuration not stated),x,x,x,x,x,i
CCOc1ccc(NC(=S)N2CCN(S(C)(=O)=O)CC2)cc1,i,-11.8,0.28,i,i,i
